In ChEMBL document CHEMBL4145497, “Discovery of 2-aminothiazolyl berberine derivatives as effectively antibacterial agents toward clinically drug-resistant Gram-negative Acinetobacter baumanii” (Eur J Med Chem, 2018):
In brackets after ≈: the same amount, converted by molar mass.

Columns and labels:
[1] = tested on: Staphylococcus aureus; test: Antibacterial activity against Staphylococcus aureus ATCC 25923 after 18 to 24 hrs by CLSI two fold serial dilution method; type: functional
[2] = tested on: Bacillus subtilis; test: Antibacterial activity against Bacillus subtilis ATCC 21216 after 18 to 24 hrs by CLSI two fold serial dilution method; type: functional
[3] = tested on: Micrococcus luteus; test: Antibacterial activity against Micrococcus luteus ATCC 4698 after 18 to 24 hrs by CLSI two fold serial dilution method; type: functional
[4] = tested on: Escherichia coli; test: Antibacterial activity against Escherichia coli DH52 after 18 to 24 hrs by CLSI two fold serial dilution method; type: functional
[5] = tested on: Pseudomonas aeruginosa; test: Antibacterial activity against Pseudomonas aeruginosa ATCC 27853 after 18 to 24 hrs by CLSI two fold serial dilution method; type: functional
[6] = tested on: Candida albicans; test: Antifungal activity against Candida albicans ATCC 76615 by CLSI two fold serial dilution method; type: functional
[7] = tested on: Cyberlindnera jadinii; test: Antifungal activity against Candida utilis ATCC 9950 by CLSI two fold serial dilution method; type: functional; details: Williopsis jadinii
[8] = tested on: Pichia norvegensis; test: Antifungal activity against Candida mycoderma ATCC 96918 by CLSI two fold serial dilution method; type: functional
[9] = tested on: Aspergillus flavus; test: Antifungal activity against Aspergillus flavus ATCC 204304 by CLSI two fold serial dilution method; type: functional
[10] = tested on: Saccharomyces cerevisiae; test: Antifungal activity against Saccharomyces cerevisiae ATCC 9763 by CLSI two fold serial dilution method; type: functional
[11] = tested on: Candida parapsilosis; test: Antifungal activity against Candida parapsilosis ATCC 22019 by CLSI two fold serial dilution method; type: functional; details: Lodderomyces parapsilosis
[12] = Aqueous solubility of the compound in phosphate buffer at pH 7.4 after 3 hrs by UV detection assay; type: physicochemical
In short: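 Water solubility measured at physiological pH, with berberine as the control.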

Compound	MIC [1] [µM]	MIC [2] [µM]	MIC [3] [µM]	MIC [4] [µM]	MIC [5] [µM]	MIC [6] [µM]	MIC [7] [µM]	MIC [8] [µM]	MIC [9] [µM]	MIC [10] [µM]	MIC [11] [µM]	solubility at 3 h [12] [µg/mL]
COc1cc(/C=N/Nc2nccs2)c2c(c1O)CN1CCc3cc4c(cc3C1C2)OCO4 (stereo not drawn)	140 (≈ 63.1 µg/mL)	140 (≈ 63.1 µg/mL)	70 (≈ 31.5 µg/mL)	280 (≈ 126 µg/mL)	140 (≈ 63.1 µg/mL)	140 (≈ 63.1 µg/mL)	280 (≈ 126 µg/mL)	140 (≈ 63.1 µg/mL)	280 (≈ 126 µg/mL)	570 (≈ 257 µg/mL)	40 (≈ 18 µg/mL)	1660 (≈ 3.68 mM)
CCCCOc1c(OC)cc(/C=N/Nc2nccs2)c2c1CN1CCc3cc4c(cc3C1C2)OCO4 (stereo not drawn)	60 (≈ 30.4 µg/mL)	250 (≈ 127 µg/mL)	250 (≈ 127 µg/mL)	60 (≈ 30.4 µg/mL)	250 (≈ 127 µg/mL)	250 (≈ 127 µg/mL)	250 (≈ 127 µg/mL)	250 (≈ 127 µg/mL)	510 (≈ 258 µg/mL)	510 (≈ 258 µg/mL)	8 (≈ 4.05 µg/mL)	7020 to 10200 (≈ 13.9 to 20.1 mM)
COc1cc(/C=N/Nc2nccs2)c2c(c1OCc1cccc(Cl)c1)CN1CCc3cc4c(cc3C1C2)OCO4 (stereo not drawn)	220 (≈ 127 µg/mL)	110 (≈ 63.3 µg/mL)	220 (≈ 127 µg/mL)	890 (≈ 512 µg/mL)	220 (≈ 127 µg/mL)	450 (≈ 259 µg/mL)	450 (≈ 259 µg/mL)	220 (≈ 127 µg/mL)	450 (≈ 259 µg/mL)	890 (≈ 512 µg/mL)	60 (≈ 34.5 µg/mL)	374 to 3190 (≈ 0.65 to 5.55 mM)
COc1cc(/C=N/Nc2nccs2)c2c(c1OCc1ccc(Cl)c(Cl)c1)CN1CCc3cc4c(cc3C1C2)OCO4 (stereo not drawn)	110 (≈ 67 µg/mL)	210 (≈ 128 µg/mL)	420 (≈ 256 µg/mL)	110 (≈ 67 µg/mL)	110 (≈ 67 µg/mL)	420 (≈ 256 µg/mL)	420 (≈ 256 µg/mL)	210 (≈ 128 µg/mL)	420 (≈ 256 µg/mL)	840 (≈ 512 µg/mL)	110 (≈ 67 µg/mL)	374 to 3190 (≈ 0.614 to 5.23 mM)
COc1cc(/C=N/Nc2nccs2)c2c(c1OCc1ccccc1)CN1CCc3cc4c(cc3C1C2)OCO4 (stereo not drawn)	240 (≈ 130 µg/mL)	470 (≈ 254 µg/mL)	240 (≈ 130 µg/mL)	950 (≈ 514 µg/mL)	240 (≈ 130 µg/mL)	470 (≈ 254 µg/mL)	470 (≈ 254 µg/mL)	60 (≈ 32.4 µg/mL)	950 (≈ 514 µg/mL)	950 (≈ 514 µg/mL)	60 (≈ 32.4 µg/mL)	374 to 3190 (≈ 0.692 to 5.9 mM)
COc1cc(/C=N/Nc2nccs2)c2c(c1OCc1ccccc1Cl)CN1CCc3cc4c(cc3C1C2)OCO4 (stereo not drawn)	110 (≈ 63.3 µg/mL)	220 (≈ 127 µg/mL)	890 (≈ 512 µg/mL)	450 (≈ 259 µg/mL)	450 (≈ 259 µg/mL)	450 (≈ 259 µg/mL)	450 (≈ 259 µg/mL)	110 (≈ 63.3 µg/mL)	890 (≈ 512 µg/mL)	890 (≈ 512 µg/mL)	110 (≈ 63.3 µg/mL)	374 to 3190 (≈ 0.65 to 5.55 mM)
COc1cc(/C=N/Nc2nccs2)c2c(c1OCC#N)CN1CCc3cc4c(cc3C1C2)OCO4 (stereo not drawn)	130 (≈ 63.6 µg/mL)	260 (≈ 127 µg/mL)	260 (≈ 127 µg/mL)	260 (≈ 127 µg/mL)	260 (≈ 127 µg/mL)	70 (≈ 34.3 µg/mL)	520 (≈ 255 µg/mL)	130 (≈ 63.6 µg/mL)	1050 (≈ 514 µg/mL)	1050 (≈ 514 µg/mL)	20 (≈ 9.79 µg/mL)	7020 to 10200 (≈ 14.3 to 20.8 mM)
CCOc1c(OC)cc(/C=N/Nc2nccs2)c2c1CN1CCc3cc4c(cc3C1C2)OCO4 (stereo not drawn)	70 (≈ 33.5 µg/mL)	530 (≈ 254 µg/mL)	530 (≈ 254 µg/mL)	70 (≈ 33.5 µg/mL)	70 (≈ 33.5 µg/mL)	70 (≈ 33.5 µg/mL)	540 (≈ 258 µg/mL)	540 (≈ 258 µg/mL)	540 (≈ 258 µg/mL)	1070 (≈ 512 µg/mL)	30 (≈ 14.4 µg/mL)	10200 (≈ 21.3 mM)
C=CCOc1c(OC)cc(/C=N/Nc2nccs2)c2c1CN1CCc3cc4c(cc3C1C2)OCO4 (stereo not drawn)	30 (≈ 14.7 µg/mL)	520 (≈ 255 µg/mL)	130 (≈ 63.8 µg/mL)	130 (≈ 63.8 µg/mL)	260 (≈ 128 µg/mL)	130 (≈ 63.8 µg/mL)	130 (≈ 63.8 µg/mL)	520 (≈ 255 µg/mL)	260 (≈ 128 µg/mL)	1040 (≈ 510 µg/mL)	70 (≈ 34.3 µg/mL)	7020 to 10200 (≈ 14.3 to 20.8 mM)
